# Where a SMILES comes first, the peptide text is derived from it. [ ]: non-standard residue; d: D form. The star is where a group is joined. Adenosine(5'-uronoyl) = Nc1ncnc2c1ncn2[C@@H]1O[C@H](C(=O)*)[C@@H](O)[C@H]1O; Ahx = NCCCCCC(=O)O
# Tests used:
# [1] = molecular target: T1, cAMP-dependent protein kinase catalytic subunit alpha (Homo sapiens, UniProt P17612); test: Inhibition of PKA catalytic subunit alpha using 100 uM ATP and 30 uM TAMRA-kemptide substrate by fluorometric TLC assay
# [2] = molecular target: T1, cAMP-dependent protein kinase catalytic subunit alpha; test: Binding affinity to PKA catalytic subunit alpha by fluorescence polarization assay
# [3] = molecular target: T2, RAC-gamma serine/threonine-protein kinase (Homo sapiens, UniProt Q9Y243); test: Inhibition of PKBgamma using 100 uM ATP and 30 uM TAMRA-kemptide substrate by fluorometric TLC assay
# T2 sequence (Q9Y243 whole entry): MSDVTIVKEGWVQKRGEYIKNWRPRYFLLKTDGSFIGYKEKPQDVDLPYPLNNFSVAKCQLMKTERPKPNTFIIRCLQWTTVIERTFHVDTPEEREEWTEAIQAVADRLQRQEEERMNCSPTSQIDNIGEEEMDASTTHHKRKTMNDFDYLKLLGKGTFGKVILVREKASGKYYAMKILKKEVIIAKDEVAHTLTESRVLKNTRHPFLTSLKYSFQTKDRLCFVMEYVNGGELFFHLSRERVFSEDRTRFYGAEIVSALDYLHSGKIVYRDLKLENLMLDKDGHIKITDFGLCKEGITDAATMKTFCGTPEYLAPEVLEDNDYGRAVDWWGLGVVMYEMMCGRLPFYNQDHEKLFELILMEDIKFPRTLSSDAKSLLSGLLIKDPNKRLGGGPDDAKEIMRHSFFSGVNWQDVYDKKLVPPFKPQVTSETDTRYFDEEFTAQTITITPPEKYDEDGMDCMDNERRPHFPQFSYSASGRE
# [4] = molecular target: 5'-AMP-activated protein kinase catalytic subunit alpha-1 (Homo sapiens) (UniProt Q13131); test: Inhibition of AMPKalpha1 at 100 nM relative to control
# In short: (§1)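 Activity is expressed as percent inhibition versus control incubations lacking inhibitor. Values are means of duplicate determinations.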
# [5] = molecular target: Aurora kinase A (Homo sapiens) (UniProt O14965); test: Inhibition of Aurora A at 100 nM relative to control; in short: as §1
# [6] = molecular target: Calcium/calmodulin-dependent protein kinase type 1D (Homo sapiens) (UniProt Q8IU85); test: Inhibition of CaMK1delta at 100 nM relative to control; in short: as §1
# [7] = molecular target: Calcium/calmodulin-dependent protein kinase type II subunit alpha (Homo sapiens) (UniProt Q9UQM7); test: Inhibition of CaMK2alpha at 100 nM relative to control; in short: as §1
# Calcium/calmodulin-dependent protein kinase type II subunit alpha (Homo sapiens), sequence (Q9UQM7 whole entry): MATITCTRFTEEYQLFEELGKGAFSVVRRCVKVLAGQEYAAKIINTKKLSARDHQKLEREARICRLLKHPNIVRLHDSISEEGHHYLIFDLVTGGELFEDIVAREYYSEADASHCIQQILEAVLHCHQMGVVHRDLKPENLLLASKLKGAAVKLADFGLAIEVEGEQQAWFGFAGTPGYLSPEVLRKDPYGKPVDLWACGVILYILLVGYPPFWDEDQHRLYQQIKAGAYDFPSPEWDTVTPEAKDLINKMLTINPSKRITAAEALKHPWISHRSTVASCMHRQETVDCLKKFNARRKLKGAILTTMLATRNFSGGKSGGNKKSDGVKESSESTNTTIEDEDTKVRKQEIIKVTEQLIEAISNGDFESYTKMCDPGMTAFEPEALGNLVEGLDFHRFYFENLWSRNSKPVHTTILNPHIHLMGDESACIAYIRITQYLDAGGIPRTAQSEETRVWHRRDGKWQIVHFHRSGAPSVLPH
# [8] = molecular target: Calcium/calmodulin-dependent protein kinase type II subunit beta (Homo sapiens) (UniProt Q13554); test: Inhibition of CaMK2beta at 100 nM relative to control; in short: as §1
# [9] = molecular target: CDK2/Cyclin A1 (Homo sapiens) (UniProt P24941+P78396); test: Inhibition of Cdk2/cyclin A at 100 nM relative to control; format: protein-complex assay; in short: as §1
# [10] = molecular target: Serine/threonine-protein kinase Chk1 (Homo sapiens) (UniProt O14757); test: Inhibition of CHK1 at 100 nM relative to control; in short: as §1
# Serine/threonine-protein kinase Chk1 (Homo sapiens), sequence (O14757 whole entry): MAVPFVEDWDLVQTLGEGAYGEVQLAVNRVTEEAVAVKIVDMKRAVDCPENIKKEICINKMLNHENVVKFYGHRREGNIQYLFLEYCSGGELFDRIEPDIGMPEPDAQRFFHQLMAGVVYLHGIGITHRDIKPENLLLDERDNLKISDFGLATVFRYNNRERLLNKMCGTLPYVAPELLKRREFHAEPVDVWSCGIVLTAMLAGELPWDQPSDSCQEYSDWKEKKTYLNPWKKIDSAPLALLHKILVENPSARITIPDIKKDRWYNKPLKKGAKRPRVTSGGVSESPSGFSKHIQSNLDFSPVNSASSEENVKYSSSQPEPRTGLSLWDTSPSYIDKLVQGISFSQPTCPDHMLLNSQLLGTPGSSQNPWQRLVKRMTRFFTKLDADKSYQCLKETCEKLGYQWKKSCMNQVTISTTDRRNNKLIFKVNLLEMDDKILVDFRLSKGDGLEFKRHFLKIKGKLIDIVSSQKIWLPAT
# [11] = molecular target: Serine/threonine-protein kinase Chk2 (Homo sapiens) (UniProt O96017); test: Inhibition of CHK2 at 100 nM relative to control; in short: as §1
# [12] = molecular target: Death-associated protein kinase 3 (Homo sapiens) (UniProt O43293); test: Inhibition of DAPK3 at 100 nM relative to control; in short: as §1
# [13] = molecular target: Glycogen synthase kinase-3 alpha (Homo sapiens) (UniProt P49840); test: Inhibition of GSK3alpha at 100 nM relative to control; in short: as §1
# [14] = molecular target: Maternal embryonic leucine zipper kinase (Homo sapiens) (UniProt Q14680); test: Inhibition of MELK at 100 nM relative to control; in short: as §1
# [15] = molecular target: Ribosomal protein S6 kinase alpha-5 (Homo sapiens) (UniProt O75582); test: Inhibition of MSK1 at 100 nM relative to control; in short: as §1
# [16] = molecular target: Ribosomal protein S6 kinase alpha-4 (Homo sapiens) (UniProt O75676); test: Inhibition of MSK2 at 100 nM relative to control; in short: as §1
# [17] = molecular target: Ribosomal protein S6 kinase beta-1 (Homo sapiens) (UniProt P23443); test: Inhibition of p70S6K at 100 nM relative to control; in short: as §1
# [18] = molecular target: Serine/threonine-protein kinase PAK 3 (Homo sapiens) (UniProt O75914); test: Inhibition of PAK3 at 100 nM relative to control; in short: as §1
# [19] = molecular target: Serine/threonine-protein kinase pim-1 (Homo sapiens) (UniProt P11309); test: Inhibition of PIM1 at 100 nM relative to control; in short: as §1
# [20] = molecular target: Serine/threonine-protein kinase pim-2 (Homo sapiens) (UniProt Q9P1W9); test: Inhibition of PIM2 at 100 nM relative to control; in short: as §1
# [21] = molecular target: Protein kinase C alpha type (Homo sapiens) (UniProt P17252); test: Inhibition of PKCalpha at 100 nM relative to control; in short: as §1
# [22] = molecular target: Protein kinase C beta type (Homo sapiens) (UniProt P05771); test: Inhibition of PKCbeta1 at 100 nM relative to control; in short: as §1
# Protein kinase C beta type (Homo sapiens), sequence (P05771 2-671 limits assumed): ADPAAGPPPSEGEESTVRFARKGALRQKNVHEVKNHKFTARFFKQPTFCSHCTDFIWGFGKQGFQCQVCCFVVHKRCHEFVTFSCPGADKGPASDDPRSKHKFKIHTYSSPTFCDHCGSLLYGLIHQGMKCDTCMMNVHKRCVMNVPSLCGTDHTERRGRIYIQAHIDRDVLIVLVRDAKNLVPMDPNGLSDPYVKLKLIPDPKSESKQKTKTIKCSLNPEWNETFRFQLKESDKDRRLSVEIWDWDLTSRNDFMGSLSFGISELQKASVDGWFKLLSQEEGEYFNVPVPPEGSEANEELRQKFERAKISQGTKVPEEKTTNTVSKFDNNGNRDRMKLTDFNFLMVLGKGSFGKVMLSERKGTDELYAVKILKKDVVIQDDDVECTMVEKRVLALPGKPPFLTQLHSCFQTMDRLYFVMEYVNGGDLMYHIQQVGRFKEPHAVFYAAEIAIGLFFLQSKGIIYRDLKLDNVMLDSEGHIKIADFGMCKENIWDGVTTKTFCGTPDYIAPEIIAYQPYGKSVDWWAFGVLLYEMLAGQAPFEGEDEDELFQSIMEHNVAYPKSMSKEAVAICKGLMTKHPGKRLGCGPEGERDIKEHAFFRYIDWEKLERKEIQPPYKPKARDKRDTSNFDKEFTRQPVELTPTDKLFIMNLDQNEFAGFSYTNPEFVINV
# [23] = molecular target: Protein kinase C beta type (Homo sapiens) (UniProt P05771); test: Inhibition of PKCbeta2 at 100 nM relative to control; in short: as §1
# [24] = molecular target: Protein kinase C delta type (Homo sapiens) (UniProt Q05655); test: Inhibition of PKCdelta at 100 nM relative to control; in short: as §1
# [25] = molecular target: Protein kinase C gamma type (Homo sapiens) (UniProt P05129); test: Inhibition of PKCgamma at 100 nM relative to control; in short: as §1
# [26] = molecular target: Protein kinase C iota type (Homo sapiens) (UniProt P41743); test: Inhibition of PKCiota at 100 nM relative to control; in short: as §1
# [27] = molecular target: Serine/threonine-protein kinase D1 (Homo sapiens) (UniProt Q15139); test: Inhibition of PKCmu at 100 nM relative to control; in short: as §1
# [28] = molecular target: Protein kinase C theta type (Homo sapiens) (UniProt Q04759); test: Inhibition of PKCtheta at 100 nM relative to control; in short: as §1
# Protein kinase C theta type (Homo sapiens), sequence (Q04759 whole entry, looked up): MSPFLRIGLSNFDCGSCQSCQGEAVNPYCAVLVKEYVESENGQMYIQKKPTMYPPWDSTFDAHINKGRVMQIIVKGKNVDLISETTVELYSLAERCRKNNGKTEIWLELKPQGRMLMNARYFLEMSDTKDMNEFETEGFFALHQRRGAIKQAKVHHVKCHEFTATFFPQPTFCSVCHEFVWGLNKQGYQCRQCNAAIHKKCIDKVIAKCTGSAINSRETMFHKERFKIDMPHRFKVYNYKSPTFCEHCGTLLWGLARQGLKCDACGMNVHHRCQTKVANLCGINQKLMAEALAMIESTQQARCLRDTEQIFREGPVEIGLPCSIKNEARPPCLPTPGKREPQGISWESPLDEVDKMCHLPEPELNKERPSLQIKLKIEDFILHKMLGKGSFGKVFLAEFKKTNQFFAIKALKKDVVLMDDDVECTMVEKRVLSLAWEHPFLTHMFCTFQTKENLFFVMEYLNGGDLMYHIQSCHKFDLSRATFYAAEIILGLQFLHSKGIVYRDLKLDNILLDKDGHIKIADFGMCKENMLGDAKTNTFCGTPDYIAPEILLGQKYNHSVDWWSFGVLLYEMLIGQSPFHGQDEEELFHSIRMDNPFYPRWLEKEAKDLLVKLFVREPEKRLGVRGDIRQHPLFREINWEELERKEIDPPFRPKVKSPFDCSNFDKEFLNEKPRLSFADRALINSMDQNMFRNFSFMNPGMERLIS
# [29] = molecular target: Protein kinase C zeta type (Homo sapiens) (UniProt Q05513); test: Inhibition of PKCzeta at 100 nM relative to control; in short: as §1
# [30] = molecular target: cGMP-dependent protein kinase 1 (Homo sapiens) (UniProt Q13976); test: Inhibition of PKG1 at 100 nM relative to control; in short: as §1
# [31] = molecular target: cGMP-dependent protein kinase 2 (Homo sapiens) (UniProt Q13237); test: Inhibition of PKG2 at 100 nM relative to control; in short: as §1
# cGMP-dependent protein kinase 2 (Homo sapiens), sequence (Q13237 whole entry): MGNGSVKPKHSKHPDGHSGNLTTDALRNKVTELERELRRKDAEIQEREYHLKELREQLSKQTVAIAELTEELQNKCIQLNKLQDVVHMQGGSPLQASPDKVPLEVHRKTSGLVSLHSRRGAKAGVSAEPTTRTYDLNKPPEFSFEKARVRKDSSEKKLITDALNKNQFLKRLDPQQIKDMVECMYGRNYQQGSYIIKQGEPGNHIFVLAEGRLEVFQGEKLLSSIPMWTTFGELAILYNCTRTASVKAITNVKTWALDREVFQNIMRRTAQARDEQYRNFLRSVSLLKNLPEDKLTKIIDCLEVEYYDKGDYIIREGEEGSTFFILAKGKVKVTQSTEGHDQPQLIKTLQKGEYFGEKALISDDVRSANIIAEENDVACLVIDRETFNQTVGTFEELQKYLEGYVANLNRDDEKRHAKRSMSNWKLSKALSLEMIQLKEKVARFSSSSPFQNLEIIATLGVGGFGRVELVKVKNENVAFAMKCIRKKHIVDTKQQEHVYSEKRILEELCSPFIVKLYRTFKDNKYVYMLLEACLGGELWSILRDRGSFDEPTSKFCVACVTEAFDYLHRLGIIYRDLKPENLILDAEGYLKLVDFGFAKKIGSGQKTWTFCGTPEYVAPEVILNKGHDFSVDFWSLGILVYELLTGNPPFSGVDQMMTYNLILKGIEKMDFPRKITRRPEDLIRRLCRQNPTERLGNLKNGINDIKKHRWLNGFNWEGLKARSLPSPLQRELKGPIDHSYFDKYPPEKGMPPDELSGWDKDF
# [32] = molecular target: Rho-associated protein kinase 1 (Homo sapiens) (UniProt Q13464); test: Inhibition of ROCK1 at 100 nM relative to control; in short: as §1
# [33] = molecular target: Ribosomal protein S6 kinase alpha-1 (Homo sapiens) (UniProt Q15418); test: Inhibition of RSK1 at 100 nM relative to control; in short: as §1
# [34] = molecular target: Serine/threonine-protein kinase Sgk1 (Homo sapiens) (UniProt O00141); test: Inhibition of SGK1 at 100 nM relative to control; in short: as §1
# [35] = molecular target: Serine/threonine-protein kinase Sgk2 (Homo sapiens) (UniProt Q9HBY8); test: Inhibition of SGK2 at 100 nM relative to control; in short: as §1
# [36] = molecular target: Proto-oncogene tyrosine-protein kinase Src (Homo sapiens) (UniProt P12931); test: Inhibition of SRC at 100 nM relative to control; in short: as §1
# Proto-oncogene tyrosine-protein kinase Src (Homo sapiens), sequence (P12931 2-536 limits assumed): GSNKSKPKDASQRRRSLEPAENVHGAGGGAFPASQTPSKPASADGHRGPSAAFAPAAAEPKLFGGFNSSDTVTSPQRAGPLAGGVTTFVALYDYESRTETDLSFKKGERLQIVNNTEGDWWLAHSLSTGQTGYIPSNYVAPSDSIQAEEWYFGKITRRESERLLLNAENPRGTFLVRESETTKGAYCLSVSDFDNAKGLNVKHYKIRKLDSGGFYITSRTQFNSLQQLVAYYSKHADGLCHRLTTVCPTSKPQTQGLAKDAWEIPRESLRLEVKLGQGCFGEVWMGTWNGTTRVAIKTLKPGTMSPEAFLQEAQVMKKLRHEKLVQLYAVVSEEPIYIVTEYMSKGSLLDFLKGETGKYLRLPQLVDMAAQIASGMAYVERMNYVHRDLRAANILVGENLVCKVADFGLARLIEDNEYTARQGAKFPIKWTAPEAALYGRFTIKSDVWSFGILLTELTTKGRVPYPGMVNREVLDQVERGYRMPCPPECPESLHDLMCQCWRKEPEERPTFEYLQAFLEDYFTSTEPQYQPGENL
# [37] = molecular target: T1, cAMP-dependent protein kinase catalytic subunit alpha; settings: 100 nM
# [38] = molecular target: T2, RAC-gamma serine/threonine-protein kinase; settings: 100 nM
# [39] = molecular target: cAMP-dependent protein kinase catalytic subunit PRKX (Homo sapiens) (UniProt P51817); settings: 100 nM
# [40] = molecular target: Rho-associated protein kinase 2 (Homo sapiens) (UniProt O75116); settings: 100 nM
# [41] = molecular target: Ribosomal protein S6 kinase alpha-3 (Homo sapiens) (UniProt P51812); settings: 100 nM
# Ribosomal protein S6 kinase alpha-3 (Homo sapiens), sequence (P51812 whole entry): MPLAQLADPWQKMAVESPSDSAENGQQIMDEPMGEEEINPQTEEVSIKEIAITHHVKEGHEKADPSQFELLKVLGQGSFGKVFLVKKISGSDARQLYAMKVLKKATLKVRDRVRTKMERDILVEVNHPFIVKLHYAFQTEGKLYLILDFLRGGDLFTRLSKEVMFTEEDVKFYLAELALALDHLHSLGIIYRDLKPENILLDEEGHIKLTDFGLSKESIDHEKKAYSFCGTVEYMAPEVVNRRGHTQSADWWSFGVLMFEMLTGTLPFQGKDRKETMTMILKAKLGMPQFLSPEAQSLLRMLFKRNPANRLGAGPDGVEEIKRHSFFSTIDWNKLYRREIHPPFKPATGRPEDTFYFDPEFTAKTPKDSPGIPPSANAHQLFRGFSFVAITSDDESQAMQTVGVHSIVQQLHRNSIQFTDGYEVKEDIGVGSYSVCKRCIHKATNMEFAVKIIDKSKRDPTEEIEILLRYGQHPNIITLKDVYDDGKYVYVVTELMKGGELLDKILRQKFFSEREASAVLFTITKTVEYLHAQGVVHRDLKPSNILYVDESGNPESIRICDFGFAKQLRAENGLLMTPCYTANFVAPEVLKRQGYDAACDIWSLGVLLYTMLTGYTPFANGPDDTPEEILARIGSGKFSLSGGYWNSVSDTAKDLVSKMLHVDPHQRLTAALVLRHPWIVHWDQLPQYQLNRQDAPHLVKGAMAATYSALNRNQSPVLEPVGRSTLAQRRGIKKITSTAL
# [42] = molecular target: Rho-associated protein kinase 2 (Bos taurus) (UniProt Q28021); test: Binding affinity to ROCK2 by fluorescence polarization assay
smiles,measurement,setting,value
N=C(N)NCCC[C@@H](NC(=O)[C@@H](CCCNC(=N)N)NC(=O)[C@@H](CCCNC(=N)N)NC(=O)[C@@H](CCCNC(=N)N)NC(=O)[C@@H](CCCNC(=N)N)NC(=O)[C@@H](CCCNC(=N)N)NC(=O)CCCCCNC(=O)[C@@H](CCCCN)NC(=O)CCCCCNC(=O)[C@H]1O[C@@H](n2cnc3c(N)ncnc32)[C@H](O)[C@@H]1O)C(N)=O ({Adenosine(5'-uronoyl)-Ahx}-[dK][Ahx][dR][dR][dR][dR][dR][dR]-NH2),IC50,[1],5.32 nM
same,Kd,[2],< 0.5 nM
same,IC50,[3],14.6 nM
same,inhibition,[4],51%
same,inhibition,[5],10%
same,inhibition,[6],35%
same,inhibition,[7],5%
same,inhibition,[8],16%
same,inhibition,[9],0%
same,inhibition,[10],88%
same,inhibition,[11],62%
same,inhibition,[12],22%
same,inhibition,[13],16%
same,inhibition,[14],84%
same,inhibition,[15],105%
same,inhibition,[16],109%
same,inhibition,[17],96%
same,inhibition,[18],74%
same,inhibition,[19],96%
same,inhibition,[20],79%
same,inhibition,[21],94%
same,inhibition,[22],97%
same,inhibition,[23],94%
same,inhibition,[24],97%
same,inhibition,[25],107%
same,inhibition,[26],34%
same,inhibition,[27],54%
same,inhibition,[28],97%
same,inhibition,[29],53%
same,inhibition,[30],58%
same,inhibition,[31],16%
same,inhibition,[32],105%
same,inhibition,[33],98%
same,inhibition,[34],89%
same,inhibition,[35],76%
same,inhibition,[36],28%
same,inhibition,[37],104%
same,inhibition,[38],87%
same,inhibition,[39],104%
same,inhibition,[40],104%
same,inhibition,[41],104%
same,Kd,[42],< 1 nM

# — ChEMBL document CHEMBL1139385, “Structural analysis of ARC-type inhibitor (ARC-1034) binding to protein kinase A catalytic subunit and rational design of bisubstrate analogue inhibitors of basophilic protein kinases” (J Med Chem, 2009)
